# This is a sample that favours compounds with a hit; in the whole collection about 3% have one here.
# 5HT1a antag: antagonists of human 5-HT1a serotonin receptor | AID 612 | 0.68% of 62,000 active | CHO 5-HT1a Ga15 NFAT-bla reporter, antagonist mode | inhibition, % at 10 µM | P08908;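 active means inhibition above the mean of all tested compounds plus 3 SD, cut at about 43% in these data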;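 further: receptor stimulated by 5-CT agonist at 100 nM near EC80; beta-lactamase reporter measured by ratiometric fluorescence of a cleavable substrate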
# S1P3 ag: S1P3 (human) receptor agonism; Q99500; S1P3 NFAT-BLA reporter cells, FRET ratio; relative to 1 µM S1P, basal subtracted; activation, % at 4.5 µM; 0.1% of 60,000 active;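 active means activation above the screen-wide mean plus 3 SD, cut at about 4.5% in these data, passing the limit was not always enough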
#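 Assay system: stable CHO line with human S1P3, Gα16, NFAT-BLA reporter; Detection: FRET β-lactamase substrate fluorescence, excitation 405 nm, 460/535 nm emission ratio, background-subtracted; Read-out: percent activation versus median 1 µM S1P response, basal-subtracted, per plate; Incubation: cells plated overnight, compound 4 h 37 °C, substrate 2 h RT.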
# HTR1E agonist: 5-HT1E (human) receptor agonism; P28566; CHO 5-HT1E Ga15 NFAT-bla reporter, FRET; 0% DMSO wells, 100% control agonist wells; activation, % at 6 µM; 0.69% of 65,000 active; AID 574;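 active means activation above a set limit, the screen-wide mean activation plus 3 SD, cut at about 8.5% in these data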;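 further: 100% = positive control agonist at 1 µM giving full maximal response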
# Target sequence (P28566 whole entry, looked up): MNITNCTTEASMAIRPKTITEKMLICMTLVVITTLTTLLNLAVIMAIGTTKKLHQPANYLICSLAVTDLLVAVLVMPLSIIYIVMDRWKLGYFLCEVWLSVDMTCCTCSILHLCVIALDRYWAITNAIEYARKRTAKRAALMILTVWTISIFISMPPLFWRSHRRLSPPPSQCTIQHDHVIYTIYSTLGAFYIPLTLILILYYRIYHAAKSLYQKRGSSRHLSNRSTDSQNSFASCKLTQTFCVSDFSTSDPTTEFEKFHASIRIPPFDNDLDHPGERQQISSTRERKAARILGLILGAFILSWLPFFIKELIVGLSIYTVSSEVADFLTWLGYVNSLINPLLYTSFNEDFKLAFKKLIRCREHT
# S1P1 ag pot: S1P1 (human) agonism or agonism potentiation; P21453; S1P1 CRE-bla cells, forskolin, beta-lactamase FRET, potentiator mode; S1P1 agonist co-added at EC20, 2 nM; 100% = saturating reference agonist, 0% = basal; activation, % at 9.5 µM; 0.57% of 56,000 active; AID 449;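 active means activation above a cutoff set at the mean activation of all tested compounds plus 3 SD, cut at about 54% in these data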;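 further: forskolin at 4 µM as EC80 and the EC20 agonist is SEW2871; 100% = SEW2871 at its EC100 plus forskolin at EC80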
# HTR1E antagonist: 5-HT1E (human) receptor antagonism | 0.99% of 65,000 active | P28566 | inhibition, % at 6 µM | AID 571 | CHO 5-HT1E Ga15 NFAT-bla reporter, FRET, antagonist;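 active means inhibition above a set limit, the mean inhibition across every tested compound plus 3 SD, cut at about 29% in these data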;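 further: signal is the 460 over 535 nm emission ratio of beta-lactamase substrate; 0% = agonist plus DMSO wells and 100% = wells without agonist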
# HTR1A agonist: 5-HT1a (human) receptor agonism; activation, % at 10 µM; CHO 5-HT1a Ga15 NFAT-bla reporter, FRET ratio; 0% basal, 100% maximal reference agonist; AID 567; P08908; 0.56% of 65,000 active;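 active means activation above the screen-wide mean activation plus 3 SD, cut at about 19% in these data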;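 further: 0% = DMSO wells and 100% = 5-CT at EC100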
# An asterisk follows results filed as active; . = not tested or not shown.
SMILES,5HT1a antag,S1P3 ag,HTR1E agonist,S1P1 ag pot,HTR1E antagonist,HTR1A agonist
Cc1cc(C)cc(N(CC(=O)NCc2cccnc2)S(C)(=O)=O)c1,-7.5,-1.7,16.6*,0.9,-0.5,-0.1
O=C1CCCC(O)=C1C=Nc1ccc(O)cc1,43.4*,-2.7,-1.2,-9.8,15.4,-1.1
COc1cccc(C(=O)Nc2ccc(C)cc2)c1,4.3,.,1.3,.,-1.0,164.4*
Cc1cc(C(=O)NCCN2CCN(c3cccc(Cl)c3)CC2)n(-c2ccccc2)n1,23.6,-1.7,1.5,-1.7,-4.2,30.8*
O=C(OCC1COc2ccccc2O1)c1ccccc1F (centres undefined),8.0,-0.8,-0.3,3.5,-4.0,-0.5
Cc1ccc(C2C=C(c3ccc4c(c3)OCO4)Nc3ncnn32)cc1 (centres undefined),10.1,0.7,-0.3,-36.1,6.8,-2.9
C=CCc1ccccc1OCC(O)CN1CCN(c2ccccc2OC)CC1 (centres undefined),91.3*,.,1.3,.,-1.2,1.9
CN(CCO)C(=O)CCC(=O)Nc1ccc(S(N)(=O)=O)cc1,5.0,-1.4,0.7,-18.5,-11.7,1.3
CC(C)(C)Nc1nc(SCc2ccccc2)nc(N2CCOCC2)n1,-5.5,2.1,-0.2,-69.0,6.2,0.0
Cc1ccc(S(=O)(=O)N(CC(=O)NCc2ccncc2)C2CCCCC2)cc1,-4.9,0.4,1.2,15.7,2.4,-0.1
OC(COc1ccccc1Cl)CN1CCN(CC(O)COc2ccccc2Cl)CC1 (centres undefined),58.2*,-0.6,0.3,-17.2,8.2,5.3
COc1cc(CNc2ccc(N3CCOCC3)c(C(=O)O)c2)ccc1OCC(N)=O,-1.3,-0.2,34.3*,-6.5,-0.7,-2.2
CCCc1cc(C(=O)N(C2CCCCC2)C2CCCCC2)no1,3.1,58.0*,0.1,13.1,3.4,-2.3
CCOC(=O)c1c(C)[nH]c(C(=O)COC(=O)CSCC(=O)N(CC)CC)c1C,11.2,-0.9,0.8,-4.6,14.3,-0.9
CC(C)c1cc(C(=O)NC2CCCCC2)no1,4.7,-0.4,-1.1,-10.4,1.1,-3.0
COCC(=O)Nc1cccc(Br)c1,1.4,1.4,0.2,.,-8.7,20.2*
C=C(C)CSc1nnc(-c2ccccc2)n1N,0.4,-1.6,41.5*,.,-4.2,0.9
CCCOC(=O)c1ccc(Oc2cn[nH]c2-c2ccc(OC)cc2O)cc1,45.9*,-1.2,-0.6,36.2,25.7,-0.1
CC(C)CNC(=O)C1CCN(c2ccc(S(=O)(=O)N3CCOCC3)cc2Cl)CC1,8.1,-0.8,-0.5,23.6,12.6,1.1
Cc1cc(=O)oc2cc(OCC(=O)N3CCCC(C)C3)ccc12 (centres undefined),-2.3,-1.7,0.4,14.3,-6.5,-1.2
COc1ccc(C(=O)N2CCCC(c3nc(-c4ccc(OC)c(OC)c4)no3)C2)c(OC)c1 (centres undefined),-10.9,-1.2,0.5,54.7,-3.8,20.4*
c1ccc(-c2csc3ncn4cnnc4c23)cc1,9.1,-1.1,-0.5,1.1,31.7*,-1.6
Cc1ccc(C2C3CN(C(C)C)CC=C3C(C#N)=C(N)C2(C#N)C#N)cc1 (centres undefined),.,1.8,3.6,26.3,-18.1,31.7*
COc1ccc(OC)c(-c2csc(N(Cc3ccco3)C(=O)c3cccs3)n2)c1,43.1*,-1.7,2.0,22.3,2.1,5.2
COCCn1c(=O)[nH]c2cc(C(=O)NCCCN3CCN(c4ccc(F)cc4)CC3)ccc2c1=O,31.9,.,0.0,.,5.2,7.4
SMILES,5HT1a antag,S1P3 ag,HTR1E agonist,S1P1 ag pot,HTR1E antagonist,HTR1A agonist
Cc1ccc2c(c1)N(CC(=O)N1CCCCC1c1cccnc1)C(=O)CO2 (centres undefined),1.1,0.5,0.8,-3.3,4.5,0.1
N#Cc1c(N)n(CCOC(=O)c2cccc(Br)c2)c2nc3ccccc3nc12,.,1.6,5.1,-89.7,6.3,30.6*
c1ccc(CCn2nnnc2C(c2cccnc2)N2CCN(c3ccccc3)CC2)cc1 (centres undefined),8.7,-0.6,9.9*,-1.4,1.2,-0.8
CCOC(=O)C1CCCN(C(=O)c2cc3c(-c4cccc(OC)c4)nn(C)c3s2)C1 (centres undefined),15.9,-1.0,1.2,-10.4,25.6,-1.9
COc1ccc(C(=O)N2CCN(C(=O)c3cc(OC)c(OC)c(OC)c3)CC2)cc1,-4.2,0.5,0.9,3.8,-9.7,0.9
Cc1noc(C)c1COC(=O)C1(c2cccc(F)c2)CCCC1,18.4,1.1,-0.8,24.1,8.3,-1.8
CC(NC(=O)C1CCCCC1)c1ccc2c(c1)OCCO2 (centres undefined),-9.9,1.1,-0.1,-5.2,-5.9,-1.4
CC(=O)Nc1ccc(S(=O)(=O)N2CCSC2C(=O)O)cc1 (centres undefined),7.8,.,-1.2,.,-2.5,-3.4
CCOC(=O)CC1=C(C(=O)OCC)C(c2ccncc2)C(C#N)=C(N)O1 (centres undefined),21.9,-1.6,0.9,-2.9,-2.4,-2.5
COc1cccc(-n2c(SC3CCOC3=O)nc3ccccc3c2=O)c1 (centres undefined),14.8,0.0,-1.0,-38.6,37.0*,-1.2
COc1ccc(CNc2cc(C)nc3ncnn23)c(OC)c1,21.1,-1.1,0.0,60.4,18.9,-1.0
Cc1nn2c(C(F)(F)F)cc(-c3ccc(Cl)cc3)nc2c1C(=O)N1CCOCC1,-6.9,-1.8,37.8*,-9.2,-6.9,-3.7
COC(=O)c1ccn(C(=O)c2ccc(Cl)cc2)n1,.,-2.2,0.1,-16.9,0.5,0.7
O=C(c1ccc(Cl)cc1)c1ccc(OCC(O)CN2CCOCC2)cc1 (centres undefined),1.2,-0.8,9.1*,-10.5,6.3,-0.2
COC(=O)c1sccc1NC(=O)c1cc2c(s1)CCCC2,40.2,-1.3,-1.1,22.5,7.4,30.0*
Cc1cc(Nc2ccc3c(c2)OCCO3)n2ncnc2n1,0.9,-0.5,3.0,-34.8,7.0,-2.0
COc1ccc(N2CCn3c2nc2c3c(=O)n(CCCc3ccccc3)c(=O)n2C)cc1,3.3,-0.4,1.0,-0.5,-1.5,-0.4
O=C1CC(Sc2nnnn2C2CCCCC2)C(=O)N1c1ccccc1 (centres undefined),44.5*,-1.1,0.2,-25.5,23.0,-1.8
O=C(NCN1CCN(c2ccccc2F)CC1)c1ccccc1,14.6,-0.5,10.3*,-0.7,-2.0,-2.0
Nc1nc(NC(=O)CCCC(=O)O)nn1-c1ccccc1,-0.7,-0.4,-0.6,6.0,4.2,-1.9
CN1CCN(C(=O)CSc2nc(-c3cccs3)cc(-c3cccs3)c2C#N)CC1,4.6,-0.6,3.9,67.4*,20.5,-3.6
COc1ccccc1N1CCN(C(=O)CSc2nc3ncnc(N)c3[nH]2)CC1,-7.9,-0.8,2.7,.,1.4,0.8

# From PubChem
